The source of these data is ChEMBL document CHEMBL1123430, “Potential tumor- or organ-imaging agents. 26. Polyiodinated 2-substituted triacylglycerols as hepatographic agents” (J Med Chem, 1986).

Data set [1] deals with Rattus norvegicus. Kind of data set: Polyacrylamide Gel Electrophoresis (PAGE) analysis of rat plasma after intravenous administration of radiolabeled compound at concentration of low-density lipoprotein. The class given is functional, organism-based. In a few lines:
(§1)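 ¹²⁵I-labeled compound, radioiodinated by exchange in a pivalic acid melt, solubilized in normal saline with Tween 20 and given iv to adult female Sprague–Dawley rats (200–250 g), 5–30 μCi/animal, 3–4 rats per time point. Plasma was run on polyacrylamide gels. Gels were sectioned and gamma counted. Radioactivity per band (stacking gel, LDL, HDL, albumin, below albumin) is given as % of total applied; mean ± SEM, n = 3-5.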

Data set [2] relates to Rattus norvegicus. Put plainly: Polyacrylamide Gel Electrophoresis (PAGE) analysis of rat plasma after intravenous administration of radiolabeled compound in high density lipoprotein. The class given is functional, organism-based. The method, boiled down: as §1
Data set [3] deals with Rattus norvegicus. Put plainly: Distribution of radioactivity of radiolabeled compound in lung of female rats 30 minutes after intravenous administration. The conditions noted are these: in vivo, 0.5 h. The format is ADME, organism-based.
The subject of data set [4] is Rattus norvegicus. Put plainly: Polyacrylamide Gel Electrophoresis (PAGE) analysis of rat plasma 5 minutes after intravenous administration of radiolabeled compound in low-density lipoprotein. The format is functional, organism-based. In a few lines: as §1
In data set [5] the test system is Rattus norvegicus. Put plainly: Distribution of radioactivity of radiolabeled compound in lung of female rats 5 minutes after intravenous administration. The class given is ADME, organism-based. Particulars: in vivo.
For data set [6], the system named is Rattus norvegicus. Put plainly: Distribution of radioactivity of radiolabeled compound in kidney of female rats 5 minutes after intravenous administration. The class given is ADME, organism-based. Particulars: in vivo.
The subject of data set [7] is Rattus norvegicus. Kind of data set: Distribution of radioactivity of radiolabeled compound in liver of female rats 5 minutes after intravenous administration. The conditions noted are these: in vivo. The format is ADME, organism-based.
For data set [8], the system named is Rattus norvegicus. Kind of data set: Distribution of radioactivity of radiolabeled compound in heart of female rats 5 minutes after intravenous administration. The conditions noted are these: in vivo. The format is ADME, organism-based.
The test system of data set [9] is Rattus norvegicus. Kind of data set: Distribution of radioactivity of radiolabeled compound in kidney of female rats 30 minutes after intravenous administration. The class given is ADME, organism-based. Particulars: in vivo, 0.5 h.
Data set [10] has as its system Rattus norvegicus. Kind of data set: Polyacrylamide Gel Electrophoresis (PAGE) analysis of rat plasma 5 minutes after intravenous administration of radiolabeled compound in high density lipoprotein. The class given is functional, organism-based. The method, boiled down: as §1
Data set [11] relates to Rattus norvegicus. Put plainly: Polyacrylamide Gel Electrophoresis (PAGE) analysis of rat plasma after intravenous administration of radiolabeled compound concentration of stacking gel. The format is functional, organism-based. The method, boiled down: as §1
Data set [12] concerns Rattus norvegicus. Kind of data set: Polyacrylamide Gel Electrophoresis (PAGE) analysis of rat plasma 30 min after intravenous administration of radiolabeled compound in albumin. The class given is functional, organism-based. In a few lines:
(§2)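 Gels were sectioned and counted in a γ counter. Radioactivity in each band (stacking gel, LDL, HDL, albumin, below albumin) is expressed as a percentage of the total radioactivity applied to the gel, ± SEM, n = 3-5.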

Data set [13] has as its system Rattus norvegicus. Kind of data set: Polyacrylamide Gel Electrophoresis (PAGE) analysis of rat plasma 30 min after intravenous administration of radiolabeled compound ( below albumin ). The format is functional, organism-based. The method, boiled down: as §2
Data set [14] relates to Rattus norvegicus. Kind of data set: Distribution of radioactivity of radiolabeled compound in heart of female rats 30 minutes after intravenous administration. The format is ADME, organism-based. Particulars: in vivo, 0.5 h.
Data set [15] has as its system Rattus norvegicus. Put plainly: Distribution of radioactivity of radiolabeled compound in blood of female rats 5 minutes after intravenous administration. Particulars: in vivo. The format is ADME, organism-based.
Data set [16] concerns Rattus norvegicus. Kind of data set: Polyacrylamide Gel Electrophoresis (PAGE) analysis of rat plasma 5 min after intravenous administration of radiolabeled compound in albumin. The class given is functional, organism-based. In a few lines: as §2
The test system of data set [17] is Rattus norvegicus. Kind of data set: Distribution of radioactivity of radiolabeled compound in blood of female rats 30 minutes after intravenous administration. The class given is ADME, organism-based. The conditions noted are these: in vivo, 0.5 h.
Data set [18] concerns Rattus norvegicus. Put plainly: Polyacrylamide Gel Electrophoresis (PAGE) analysis of rat plasma 5 minutes after intravenous administration of radiolabeled compound in albumin. The class given is functional, organism-based. In a few lines:
as §1

Data set [19] concerns Rattus norvegicus. Kind of data set: Polyacrylamide Gel Electrophoresis (PAGE) analysis of rat plasma 5 minutes after intravenous administration of radiolabeled compound in stacking gel. The format is functional, organism-based. The method, boiled down: as §1
For data set [20], the system named is Rattus norvegicus. Kind of data set: Distribution of radioactivity of radiolabeled compound in liver of female rats 30 minutes after intravenous administration. The class given is ADME, organism-based. Particulars: in vivo, 0.5 h.
For data set [21], the system named is Rattus norvegicus. Kind of data set: Polyacrylamide Gel Electrophoresis (PAGE) analysis of rat plasma 5 min after intravenous administration of radiolabeled compound concentration of albumin. The format is functional, organism-based. The method, boiled down: as §2
For data set [22], the system named is Rattus norvegicus. Kind of data set: Polyacrylamide Gel Electrophoresis (PAGE) analysis of rat plasma 30 min after intravenous administration of radiolabeled compound ( below albumin). The format is functional, organism-based. The method, boiled down:
as §2

For data set [23], the system named is Rattus norvegicus. Kind of data set: Polyacrylamide Gel Electrophoresis (PAGE) analysis of rat plasma 5 minutes after intravenous administration of radiolabeled compound at in high density lipoprotein. The class given is functional, organism-based. The method, boiled down: as §1
Data set [24] has as its system Rattus norvegicus. Kind of data set: Polyacrylamide Gel Electrophoresis (PAGE) analysis of rat plasma 5 minutes after intravenous administration of radiolabeled in stacking gel. The format is functional, organism-based. The method, boiled down: as §1
Data set [25] concerns Rattus norvegicus. Put plainly: Polyacrylamide Gel Electrophoresis (PAGE) analysis of rat plasma 30 min after intravenous administration of radiolabeled compound at in high density. The class given is functional, organism-based. The method, boiled down: as §2
Data set [26] has as its system Rattus norvegicus. Kind of data set: Polyacrylamide Gel Electrophoresis (PAGE) analysis of rat plasma 5 minutes after intravenous administration of radiolabeled compound (below albumin ). The format is functional, organism-based. The method, boiled down: as §1
The subject of data set [27] is Rattus norvegicus. Put plainly: Polyacrylamide Gel Electrophoresis (PAGE) analysis of rat plasma 30 min after intravenous administration of radiolabeled compound in low density lipoprotein. The class given is functional, organism-based. In a few lines: as §2
The test system of data set [28] is Rattus norvegicus. Kind of data set: Polyacrylamide Gel Electrophoresis (PAGE) analysis of rat plasma 30 minutes after intravenous administration of radiolabeled compound (below albumin ). The class given is functional, organism-based. In a few lines: as §2
Data set [29] relates to Rattus norvegicus. Put plainly: Polyacrylamide Gel Electrophoresis (PAGE) analysis of rat plasma 5 minutes after intravenous administration of radiolabeled compound (below albumin). The class given is functional, organism-based. In a few lines: as §1
The subject of data set [30] is Rattus norvegicus. Kind of data set: Polyacrylamide Gel Electrophoresis (PAGE) analysis of rat plasma 30 minutes after intravenous administration of radiolabeled compound in low-density lipoprotein. The class given is functional, organism-based. The method, boiled down:
as §2

The subject of data set [31] is Rattus norvegicus. Put plainly: Polyacrylamide Gel Electrophoresis (PAGE) analysis of rat plasma 30 minutes after intravenous administration of radiolabeled compound in high density lipoprotein. The class given is functional, organism-based. In a few lines:
as §2

Data set [32] concerns Rattus norvegicus. Kind of data set: Polyacrylamide Gel Electrophoresis (PAGE) analysis of rat plasma 30 minutes after intravenous administration of radiolabeled compound concentration of stacking gel. The class given is functional, organism-based. In a few lines:
as §2

In data set [33] the test system is Rattus norvegicus. Kind of data set: Polyacrylamide Gel Electrophoresis (PAGE) analysis of rat plasma 30 minutes after intravenous administration of radiolabeled compound in albumin. The format is functional, organism-based. In a few lines: as §2

`CCC(Cc1c(I)cc(I)c(N)c1I)C(=O)O` (stereo not given) [IOPANOIC ACID]: the Concentration is 2.2 in the data set on Rattus norvegicus [1]; 8.7% in the data set with Rattus norvegicus [2]; 0.5% in the data set on Rattus norvegicus [4]; 19.8 in the data set with Rattus norvegicus [10]; 3.9 in the data set with Rattus norvegicus [11]; 78.4 with Rattus norvegicus [12]. Also, the Concentration with Rattus norvegicus [13] worked out at 6.7%; in the data set with Rattus norvegicus [16], 77.5; in the data set on Rattus norvegicus [18], 77.5; in the data set with Rattus norvegicus [19], 0.6%. Also, the Dose in the data set with Rattus norvegicus [3] stood at 0.61%; in the data set on Rattus norvegicus [5] it was 0.81%; in the data set with Rattus norvegicus [6], 0.71%; in the data set with Rattus norvegicus [7], 1.64%; with Rattus norvegicus [8], 0.74%; in the data set on Rattus norvegicus [9] it was 0.52%. In addition, the Dose was found to be 0.46% with Rattus norvegicus [14], 2.19% with Rattus norvegicus [15], 1.21% in the data set with Rattus norvegicus [17] and 1.46% with Rattus norvegicus [20].
Regarding `Nc1c(I)cc(I)c(CC(=O)O)c1I`, the Concentration in the data set on Rattus norvegicus [21] came to 76; with Rattus norvegicus [22] it was 7; in the data set on Rattus norvegicus [23], 15.8%; in the data set with Rattus norvegicus [24], 1.7%; in the data set on Rattus norvegicus [25], 7.3%; in the data set on Rattus norvegicus [4] it was 1%. The Concentration was found to be 83.6 in the data set with Rattus norvegicus [12], 5.5 with Rattus norvegicus [26], 1.7% in the data set with Rattus norvegicus [19] and 0.4 with Rattus norvegicus [27]. Besides, the Dose was 1.07% in the data set on Rattus norvegicus [3]; 1.49% in the data set with Rattus norvegicus [5]; 4.62% in the data set on Rattus norvegicus [6]; 0.87% in the data set with Rattus norvegicus [7]; 1.09% in the data set on Rattus norvegicus [8]; 5.82% in the data set on Rattus norvegicus [9]. The Dose in the data set on Rattus norvegicus [14] was determined as 0.72%; in the data set on Rattus norvegicus [15], 5.44%; with Rattus norvegicus [17], 2.41%; in the data set with Rattus norvegicus [20], 0.5%.
For the molecule `Nc1c(I)cc(I)c(CCCCCCCCCCCCCCCCC(=O)O)c1I`, the Concentration was 10% in the data set on Rattus norvegicus [28]; 3.5 in the data set on Rattus norvegicus [29]; 3.2% with Rattus norvegicus [30]; 4.7% with Rattus norvegicus [4]; 18.5% in the data set on Rattus norvegicus [31]; 7.6 in the data set on Rattus norvegicus [32]. The Concentration in the data set with Rattus norvegicus [10] was found to be 26.6; with Rattus norvegicus [16], 60; in the data set on Rattus norvegicus [33], 60.6; in the data set with Rattus norvegicus [19], 5.2%. The Dose worked out at 0.84% in the data set with Rattus norvegicus [3]; 1.11% in the data set with Rattus norvegicus [5]; 0.48% in the data set with Rattus norvegicus [6]; 6.3% in the data set on Rattus norvegicus [7]; 1.06% in the data set on Rattus norvegicus [8]; 1.01% with Rattus norvegicus [9]. For the same molecule, the Dose in the data set with Rattus norvegicus [14] is given as 1.01%; with Rattus norvegicus [15], 2.25%; in the data set with Rattus norvegicus [17] it was 1.23%; in the data set on Rattus norvegicus [20] it was 4.37%.
